Screening results: PubChem BioAssay, several laboratories
Efflux pump mplx – blocks antifungal efflux pumps in multiplex yeast assay. inhibition, % at 10 µM. hit rate 0.44% among 330,000. S. cerevisiae Candida pump triplex, Nile Red efflux. AID 485275;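 active = plate passing quality check with inhibition over a set limit, or well fluorescence over plate mean plus 4 SD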;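 note: Nile Red retained in pooled yeast measured as flow cytometry median fluorescence; 0% = buffer negative control and 100% = Enniatin B positive control; higher means more Nile Red kept so more efflux inhibition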
T cruzi repl – T. cruzi replication inhibition; T. cruzi beta-gal in NIH3T3, luminescence, 90 h; inhibition, % (concentration not given with the values); hit rate 1.4% among 300,000; AID 1885;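 active = mean inhibition across valid replicates above about 55%, limit read from the data; inconclusive = mean below that limit but half or more replicates reach it; inactive = mean below it, under half of replicates reach it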;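 note: signal also drops with host cell toxicity which is not excluded here; 0% = plate median of DMSO wells and 100% = zero luminescence signal; higher percent means less beta-gal luminescence so fewer parasites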
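Material: NIH/3T3 host cells with β-galactosidase reporter T. cruzi; Input: 5,000 host fibroblasts per well; Medium: DMEM, 2% fetal bovine serum; Compound: 50 nL DMSO compound solution per well; Schedule: 3 h host attachment, then at least 90 h co-culture; Detection: luminescent β-galactosidase signal after 60 min lysis.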
AI-2 QS mod – modulators of Vibrio harveyi AI-2 quorum sensing system | Vibrio harveyi JMH597 AI-2 luminescence/OD600 ratio, 9 h; hits give low values; strain lacks LuxN and CqsS sensors; 0 = neutral-control median | activity change, % at 7.5 µM | hit rate 0.4% among 300,000 | AID 2094; in the data active = activity change below about -75%, passing the limit was not always enough; inconclusive = no clear call, values can overlap the other calls;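 note: luminescence divided by OD600 gain over 9 h not by final OD600 alone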
PolyA inh – inhibitors of polyadenylation in S. cerevisiae; hit rate 0.02% among 300,000; activity score, % at 12 µM; S. cerevisiae SKY197-pL101 polyadenylation reporter, beta-gal luminescence; efflux-impaired pdr1/pdr3 knockout yeast; score 100 = 6 SD above DMSO; AID 1875;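 active = lowest replicate activity score at least 50, where 100 means six control SD above control mean; inconclusive = lowest score under 50 but half or more replicates reach 50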;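 note: yeast exposed to compound for 9 h at 30 °C; higher score means more reporter readthrough which indicates perturbed polyadenylation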
HDAC3 inhib – inhibitors of human histone deacetylase 3. O15379. recombinant HDAC3, fluorogenic peptide/trypsin coupled, fluorescence. inhibition, % at 8.3 µM. hit rate 0.15% among 320,000. AID 2718; in the data active = inhibition above about 26%, passing the limit was not always enough; inconclusive = no clear call, values can overlap the other calls
Target sequence (O15379 whole entry, looked up): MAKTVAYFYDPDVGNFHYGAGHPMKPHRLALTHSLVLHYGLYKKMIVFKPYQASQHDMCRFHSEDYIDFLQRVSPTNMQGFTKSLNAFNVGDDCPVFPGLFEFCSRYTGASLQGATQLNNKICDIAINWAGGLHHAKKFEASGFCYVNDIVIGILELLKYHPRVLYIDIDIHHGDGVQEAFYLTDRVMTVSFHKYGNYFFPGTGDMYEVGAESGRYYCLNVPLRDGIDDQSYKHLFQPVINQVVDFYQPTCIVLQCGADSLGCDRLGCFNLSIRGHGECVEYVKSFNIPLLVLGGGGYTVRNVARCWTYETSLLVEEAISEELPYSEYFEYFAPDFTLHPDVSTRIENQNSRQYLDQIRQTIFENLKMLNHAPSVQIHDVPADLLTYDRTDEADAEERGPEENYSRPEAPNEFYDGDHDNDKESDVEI
* marks the source's active call; other numbers are inactive results; ? = inconclusive; · = no result shown. Shown are actives, neighbours in structure and some others; about 2.2% of the full set was active somewhere.

SMILES	Efflux pump mplx	T cruzi repl	AI-2 QS mod	PolyA inh	HDAC3 inhib
CN(c1cccc(NC(=O)CN(c2ccc(C34CC5CC(CC(C5)C3)C4)cc2)S(C)(=O)=O)c1)S(C)(=O)=O	0	65*	3	-21	-6
CC(=O)c1ccc(N2C(=O)CC(N3CCN(S(=O)(=O)c4cc(C)ccc4C)CC3)C2=O)cc1 (stereo not drawn)	0	·	·	·	0
CCOc1ccc(CCNC(=O)c2cc([N+](=O)[O-])ccc2N2CCOCC2)cc1OCC	0	9	2	13	2
CC(C)(C)OC(=O)NCCc1nnc(SCc2ccccc2Cl)o1	0	26	13	9	5
Cc1ccc(CC(=O)Nc2ccc(S(=O)(=O)Nc3nccc(C)n3)cc2)cc1	0	4	6	17	7
CC(=O)N=c1sc2c3ccccc3ccc2n1C	0	66*	-2	-40	2
CCOC(=O)c1sc(NC(=O)Nc2ccc(Cl)cc2)cc1C	0	65*	20	-18	1
Cc1ccc2c(=O)c(CN3CCCCCC3)c(C)[nH]c2c1C	0	16	9	12	-1
NC(=S)N=Nc1c(O)n(CCCl)c2ccc(Br)cc12	0	25	3	-12	5
Clc1ccc(OCCCCCN2CCCC2)c(Br)c1	0	68*	12	-18	4
Cn1nc([N+](=O)[O-])nc1Oc1ccccc1	0	79*	19	7	·
CC(C)(C)c1nc(NC(=O)Nc2ccccc2)sc1Br	0	57*	23	20	18
Cc1nc(-c2ccc3c(c2)OCO3)cs1	0	-9	0	7	-2
Cc1c(C(=O)Nc2c(F)cccc2F)sc2ncn(CC(=O)N3CCCCC3)c(=O)c12	0	18	53	-11	-1
COC(=O)c1cn(-c2ccccc2)nc1-c1ccncc1	0	0	14	20	0
CC(C)OC(=O)c1c(NC(=O)Cn2cnc([N+](=O)[O-])n2)sc2c1CCCC2	0	105*	22	-1	1
CCCCNc1c(-c2ccc(SC(C)CC)cc2)nc2ccccn12 (stereo not drawn)	0	37	1	1	-21
CN(C)c1ccc2nc3ccc(=[N+](C)C)cc-3sc2c1	0	43	-47	·	5
CCCCCC(=O)Nc1cccc(C2=NOC3(C2)C[C@H](C(N)=O)N(C(=O)CCCCC)C3)c1 (stereo partly drawn)	0	46	26	-14	1
O=C(Oc1c(Cl)cc(Cl)c2cccnc12)c1ccco1	0	68*	-88*	-57	-1
Fc1ccc(CNc2nc(-c3ccccc3)nc3ccccc23)cc1	·	57*	31	-30	·
COC(=O)c1ccccc1NC(=O)NN1CCN(C)CC1	0	-7	24	1	-2
Cc1ccc(C(=O)Nc2ccc3c(c2)C(=O)N(C)C3=O)c(C)c1	0	-8	9	15	-10
COc1ccc(/C=C\C(=O)c2c(O)ccc3c(C)cc(=O)oc23)cc1OC	0	·	-1	-3	-3
Cc1cccc(NC(=S)N=Nc2c(O)[nH]c3ccccc23)c1	0	64*	61	-1	1
SMILES	Efflux pump mplx	T cruzi repl	AI-2 QS mod	PolyA inh	HDAC3 inhib
O=C(NC(Nc1nc2ccc([N+](=O)[O-])cc2s1)(C(F)(F)F)C(F)(F)F)c1cccnc1	0	56*	25	3	9
COc1ccc2nc3cc(Cl)ccc3c(Nc3cc(C(C)C)c(O)cc3C)c2c1	0	43	32	-16	4
COc1ccc(C2=NN(C(=O)c3cccs3)C(c3ccccc3O)C2)cc1 (stereo not drawn)	0	60*	14	-30	-1
Cc1cc(C)c2nc(N3CCC(C(=O)NCCCN4CC(C)CC(C)C4)CC3)sc2c1 (stereo not drawn)	0	59*	17	-1	-3
Cc1ccc(OCCCCn2ccnc2)c([N+](=O)[O-])c1	0	23	14	10	4
CCOc1ccc(C(=O)Nc2ccc(Cc3ccncc3)cc2)cc1Br	0	74*	12	-18	0
COCCCn1c(=S)[nH]c2sc3c(c2c1=O)CCCS3	0	-13	19	19	7
